This is one part of a sample in which hits are shown more often than they occur.
Phagocytosis inh: inhibitors of macrophage phagocytosis; inhibition, % at 5 µM; J774A.1 macrophage IgG-bead phagocytosis, imaging; 0.07% of 110,000 active;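 active means inhibition above the mean of the plate negative controls plus 5 SD, cut at about 13% in these data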;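 further: phagocytic index as fraction of beads internalized from green versus red external bead signal; plate controls were DMSO negative control for no effect and cytochalasin-D positive control for full effect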
E coli WT exp: blocks growth of wild type E. coli BW25113 | OD600 absorbance | growth inhibition, % at 100 µM | 0.15% of 98,000 active | AID 710;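 active means growth inhibition above about 50% at one test dose, limit read from the data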;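 further: growth measured after 20 h incubation at 37 °C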
tolC growth inh: E. coli tolC mutant growth inhibition | E. coli BW25113 tolC mutant growth, OD615 | growth inhibition, % at 10 µM (by protocol) | 2.2% of 65,000 active | AID 573;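 active means growth inhibition at or above a cutoff equal to the mean over every tested compound plus 3 SD, cut at about 60% in these data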;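 further: growth measured after 20 h incubation at 37 °C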
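Doses: one dose of 10 µM final / Material: E. coli BW25113 ΔtolC::kan, tolC deletion mutant strain / Buffer or medium: LB with kanamycin 50 µg/mL / Evaluation: percent growth inhibition / Detection: optical density read at 615 nm / Incubation: 37 °C, 20 h exposure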
Mac1 fbg inh: inhibitors of human CD11b/CD18 binding to fibrinogen. AID 1497. P05107+P11215. inhibition, % at 10 µM. K562 CD11b/CD18 adhesion to fibrinogen, ATPlite luminescence; Mn2+ added to activate the integrin. 0.54% of 93,000 active;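 active means primary inhibition of 50% or more at 10 µM, then 40% or more on retest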
Target sequence (P05107 whole entry, looked up, other chains not shown): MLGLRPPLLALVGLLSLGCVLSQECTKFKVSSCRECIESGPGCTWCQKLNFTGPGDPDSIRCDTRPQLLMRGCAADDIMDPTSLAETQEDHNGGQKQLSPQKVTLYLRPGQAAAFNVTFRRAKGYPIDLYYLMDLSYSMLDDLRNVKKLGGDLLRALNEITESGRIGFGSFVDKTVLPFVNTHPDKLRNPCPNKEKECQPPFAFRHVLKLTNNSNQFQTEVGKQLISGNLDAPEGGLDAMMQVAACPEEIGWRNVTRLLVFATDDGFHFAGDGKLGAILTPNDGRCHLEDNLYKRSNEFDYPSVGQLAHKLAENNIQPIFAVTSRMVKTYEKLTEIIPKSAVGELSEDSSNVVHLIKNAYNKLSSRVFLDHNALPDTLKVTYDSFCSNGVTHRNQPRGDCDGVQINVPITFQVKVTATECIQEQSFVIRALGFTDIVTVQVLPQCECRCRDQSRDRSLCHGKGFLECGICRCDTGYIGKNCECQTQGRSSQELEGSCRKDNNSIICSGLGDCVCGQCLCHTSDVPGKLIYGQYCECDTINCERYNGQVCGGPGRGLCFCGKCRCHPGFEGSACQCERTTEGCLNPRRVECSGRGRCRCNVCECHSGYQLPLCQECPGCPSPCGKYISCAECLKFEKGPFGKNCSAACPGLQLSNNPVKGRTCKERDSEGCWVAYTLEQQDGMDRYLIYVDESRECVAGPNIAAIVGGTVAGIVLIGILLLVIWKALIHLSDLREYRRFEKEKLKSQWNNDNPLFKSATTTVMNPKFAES
CD11b adhes enh: enhancers of human CD11b/CD18 binding to fibrinogen. K562 CD11b/CD18 adhesion to fibrinogen, ATPlite luminescence. 0.07% of 93,000 active. AID 1499. activation, % at 10 µM;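 active means 10 µM primary screen giving 50% or more activity, confirmed by 40% or more on retest at that dose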
An asterisk follows results filed as active; · = no result given; [ ] = remark or other dose.

SMILES	Phagocytosis inh	E coli WT exp	tolC growth inh	Mac1 fbg inh	CD11b adhes enh
COCCn1nnnc1C(C(C)C)N(Cc1ccccc1)Cc1cc2cc(OC)ccc2[nH]c1=O (centres undefined)	-2.6	-2.0	76.2*	6.8	3.2
O=C(O)/C=C/C(=O)NNC(=O)c1cccc(Br)c1	-8.2	·	·	-4.5	-4.9
C#CCSc1nnc(-c2cccc3ccccc23)o1	·	·	97.3*	·	·
Cc1ccc(C)c(S(=O)(=O)Nc2ccccc2C(=O)Nc2ccc(S(=O)(=O)Nc3ncccn3)cc2)c1	5.4	·	·	·	·
Cc1c(/C=N/NC(=O)C(NC(=O)c2ccc3c(c2)OCO3)C(C)C)c2ccccc2n1C (centres undefined)	-5.4	·	·	·	·
Cc1ccc2cc(C(c3nnnn3C3CCCC3)N(Cc3ccco3)Cc3cccs3)c(=O)[nH]c2c1 (centres undefined)	-0.6	-17.0	·	-1.7	-4.6
O=C(O)CC(NS(=O)(=O)c1cccc2nsnc12)c1ccc(F)cc1 (centres undefined)	0.7	1.0	-11.8	60.1*	-9.1
COc1ccc(NC2=Nc3cccc4cccc2c34)cc1	-6.7	·	·	·	·
Clc1ccc(CSc2nc3ccncc3[nH]2)cc1	·	9.0	·	88.3*	-17.7
Nc1nc(Nc2cccc(F)c2)nc2ccccc12	-2.7	63.0*	25.3	7.8	-4.6
COc1ccc(CNC(=O)Cn2cc(C(F)(F)F)ccc2=O)cc1	-2.5	·	·	4.4	1.7
CCCc1nnc(NC(=O)c2c(O)c3cccc4c3n(c2=O)CCC4)s1	-2.0	·	9.5	-7.9	103.2
O=C(CSc1nc2ccccc2c(=O)n1-c1ccccc1)N1CCN(CCO)CC1	-1.1	1.0	-12.6	-14.8	-2.3
CC(=O)c1cccc(NC(=O)Cc2coc3cc4c(cc23)CCC4)c1	-6.9	·	·	·	·
CCc1ccc2nc3nc(C)cc(C)c3c(N)c2c1	-2.0	5.0	·	-1.3	-2.7
CCc1nc2ccccc2c(=O)n1NC(=O)c1c(O)c2cccc3c2n(c1=O)CCC3	-1.6	0.0	64.5*	0.8	4.2
COc1c([N+](=O)[O-])c(=O)n(-c2ccccc2)c2ccccc12	0.7	·	·	·	·
O=C(NCCC1=CCCCC1)C(=O)c1c[nH]c2ccccc12	-1.6	·	·	2.0	0.2
CN(Cc1ccccc1)C(=O)CSc1nc2ccccc2c(=O)n1Cc1ccco1	-0.7	-30.0	67.2*	31.8	2.3
COc1ccc(Cn2c(SCc3ccccc3C)nc3cc(OC)c(OC)cc3c2=N)cc1	-2.4	11.0	·	-2.7	134.8*
CCNC(=S)N/N=C/c1sc(N2CCCCC2)nc1-c1cccs1	0.6	·	·	·	·
COc1ccc(C2(O)CC3CCC(C2)N3c2nc(C)cc(C)c2C#N)cc1 (centres undefined)	-0.4	-11.0	85.0*	-21.1	0.1
COC(=O)c1ccccc1NC(=S)N(Cc1ccc2c(c1)OCO2)Cc1cc2cc(OC)ccc2[nH]c1=O	-4.2	·	·	·	·
COc1ccc(S(=O)(=O)Nc2cc(Sc3ncn[nH]3)c(O)c3ccccc23)cc1	2.1	17.0	·	89.8*	-5.1
Oc1c(C(Nc2ccccn2)c2ccccn2)ccc2cccnc12 (centres undefined)	-0.8	54.0*	1.4	-4.9	-2.5
SMILES	Phagocytosis inh	E coli WT exp	tolC growth inh	Mac1 fbg inh	CD11b adhes enh
COc1ccc(CCNC(=O)Cn2nc([N+](=O)[O-])c(Br)c2C)cc1OC	-4.2	·	·	·	·
CCNC(=O)C(=O)NCC1OCCCN1S(=O)(=O)c1cccs1 (centres undefined)	-1.1	·	·	·	·
COc1ccc(C(=O)Nn2cnnc2)c(OC)c1	0.1	4.0	·	-5.0	3.7
CCCc1cc(C(=O)Nc2cccc(Cl)c2)no1	-0.6	12.0	98.3*	-7.3	-0.1
CSc1ccccc1NC(=O)CN(C)CC(=O)Nc1c(F)cccc1F	-1.3	·	·	·	·
COc1ccc(OC)c(Nc2nc(N)nc(-c3cc4ccccc4o3)n2)c1	35.9*	-4.0	-7.0	8.4	2.1
COc1ccc(C(CC(=O)O)NS(=O)(=O)c2ccc(C)cc2)cc1 (centres undefined)	-0.7	3.0	·	51.3*	0.2
COc1ccc2[nH]c3c(=O)n(CCCCC(=O)N4CCCC4)c(=S)[nH]c3c2c1	-0.7	1.0	100.0*	-37.6	16.4
NC(=O)c1ccsc1NC(=O)COC(=O)Cc1cccc2ccccc12	-1.1	-2.0	·	84.4*	-8.4
CCSC(C)CC1C/C(=N/O)c2c(CC)noc2C1 (centres undefined)	-5.4	10.0	61.1*	-36.3	-0.5
COc1c(N2CCN(C(=S)Nc3ccccc3)C(C)C2)c(F)cc2c(=O)c(C(=O)O)cn(C3CC3)c12 (centres undefined)	·	99.0*	·	·	·
CCOC(=O)c1cnc(-n2nc(C)cc2C)nc1NCCO	-2.3	0.0	·	7.5	-0.5
Fc1cccc(Cl)c1Cn1nnc(-c2ccc3c(c2)OCO3)n1	-0.2	-8.0	62.8*	7.0	3.1

High-throughput results deposited in PubChem by several laboratories.
